Hits are enriched below; roughly 1.4% of the tested compounds scored in any of these assays.
DDE Tn6 FP inh: disrupts Tn6 cyclic peptide binding to fibrin D-Dimer-E complex; P02675; Fibrin DD(E) TRITC-Tn6 fluorescence polarization displacement; inhibition, % at 8.3 µM; 370,000 tested, 0.21% active;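 active = inhibition above a per-campaign cutoff: mean of compounds within control limits plus 3 SD, cut at about 15% in these data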;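 also: 0% = median of all compound wells on the plate and 100% = blocking peptide control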
MT1-MMP act inh: MT1-MMP (human) activation inhibition. P50281. HT1080 RFP-PRO-GFP cells, GFP/RFP ratio fluorescence, overnight; percent of plate control window, DMSO zero. 360,000 tested, 0.061% active. GFP/RFP ratio change, % at 20 µM;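 active = GFP/RFP ratio change of at least 30% with cell ATP level not reduced by more than half and red fluorescence within 50% of control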
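Material: RFP-PRO-GFP reporter HT1080 cells. Dosing: single-point 20 µM compound, 1% DMSO. Controls: DMSO and RFP-L50D-GFP cell wells. Timing: cells overnight before dosing, compound overnight, 37 °C, 5% CO2. Measure: GFP/RFP fluorescence ratio.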
DDE Tn7 FP inh: inhibitors of Tn7 peptide binding to human fibrin DD(E); P02675; FP displacement of FITC-Tn7 peptide from fibrin DD(E); 0% = median of compound wells per plate; inhibition, % at 8.3 µM; 370,000 tested, 0.13% active; AID 720508;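 active = inhibition above the mean of compounds falling within the control limits plus 3 SD of them, cut at about 14% in these data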;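 also: 0% = plate median of compound wells and 100% = 10 µM Aha-Tn7 peptide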
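Assay system: human fibrin DD(E). Input: DD(E) 2 µM final. Medium: Tris buffer with calcium and detergent, pH 7.8. Compound dosing: single point at 8.3 µM. Timing: 10 min plus 3 h, room temperature. Technique: fluorescence polarization of the labelled Tn7 tracer. Read-out: percent inhibition. Replicates: singlicate testing.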
Cardio protect: myocardial damage modulation in H9c2 cells; H9c2 cardiomyocytes, H2O2 injury protection, ATPLite, 2 h; protection from H2O2 cell death, % at 20 µM; AID 588492; 360,000 tested, 0.63% active;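 active = compounds giving at least 50% protection of heart cells from peroxide-induced death in the single-dose screen, raw or plate-pattern-corrected value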;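 also: 0% = DMSO wells with peroxide and 100% = DMSO wells without peroxide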
DAGLB inhibitor: blocks human DAGLB lipase activity | inhibition, % at 5.17 µM | 340,000 tested, 0.059% active | Q8NCG7 | HEK293T DAGLB membrane lysate, EnzChek fluorogenic substrate; in the data active = inhibition above about 34%;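 also: 0% = enzyme with vehicle and 100% = wells lacking enzyme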
Target sequence (Q8NCG7 whole entry, looked up): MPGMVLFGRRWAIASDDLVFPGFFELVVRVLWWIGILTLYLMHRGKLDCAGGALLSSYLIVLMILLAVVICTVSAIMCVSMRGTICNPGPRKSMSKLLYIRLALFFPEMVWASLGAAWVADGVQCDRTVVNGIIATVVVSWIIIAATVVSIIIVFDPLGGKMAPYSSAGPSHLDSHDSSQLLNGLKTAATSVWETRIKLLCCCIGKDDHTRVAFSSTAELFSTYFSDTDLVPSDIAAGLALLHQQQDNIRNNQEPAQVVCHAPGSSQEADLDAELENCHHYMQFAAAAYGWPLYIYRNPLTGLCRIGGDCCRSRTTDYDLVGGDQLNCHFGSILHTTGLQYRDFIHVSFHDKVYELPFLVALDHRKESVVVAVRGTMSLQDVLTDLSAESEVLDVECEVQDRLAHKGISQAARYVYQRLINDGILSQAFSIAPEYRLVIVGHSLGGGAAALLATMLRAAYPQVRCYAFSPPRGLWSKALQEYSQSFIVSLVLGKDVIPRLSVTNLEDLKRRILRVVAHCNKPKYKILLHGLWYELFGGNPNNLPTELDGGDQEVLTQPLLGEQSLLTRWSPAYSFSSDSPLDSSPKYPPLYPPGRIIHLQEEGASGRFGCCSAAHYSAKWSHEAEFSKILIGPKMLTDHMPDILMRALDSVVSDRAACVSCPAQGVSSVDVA
TAG inh: reduces triacylglycerol accumulation in H9c2 cells; Nile Red lipid (TAG) fluorescence; cells loaded with 200 µM oleic acid; inhibition, % at 12.5 µM; 230,000 tested, 0.66% active;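 active = pattern-corrected inhibition of lipid staining of at least 50% with the nuclear-stain viability signal not falling by more than 50%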;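 also: 0% = DMSO wells and 100% = triacsin C control wells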
DAGLB confirm: DAGLB (human) inhibition, confirmation screen; shares compounds with DAGLB inhibitor; HEK293T DAGLB membrane lysate, EnzChek fluorogenic substrate; inhibition, % at 5.17 µM; 190 tested, 73% active; AID 504445;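 active = mean inhibition over triplicate wells above a set limit taken from the primary lipase screen, cut at about 34% in these data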;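 also: 0% = DAGLB with DMSO and 100% = wells lacking DAGLB enzyme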
TAG conf: confirmation of triacylglycerol accumulation inhibitors | shares compounds with TAG inh | H9c2 lipid accumulation, Nile Red fluorescence; cells loaded with 200 µM oleic acid | AID 651629 | 990 tested, 71% active | inhibition, % at 12.5 µM;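 active = mean inhibition across replicates of 40% or more; inactive = mean inhibition below 40%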;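 also: plate controls were DMSO only wells for no effect and Triacsin C treated wells for full effect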
MT1-MMP conf: MT1-MMP (human) activation inhibition, single-concentration validation. shares compounds with MT1-MMP act inh. HT1080 RFP-PRO-GFP cells, GFP and RFP fluorescence ratio, overnight. inhibition, % at 20 µM. 200 tested, 10% active;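 active = inhibition of at least 50% in the primary cell screen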
Tn6 DDE ctr: counter-screen for inhibitors of Tn6 peptide binding to fibrin DD(E); shares compounds with DDE Tn6 FP inh; TRITC-Tn6 fluorescence polarization displacement; 0% = median of compound wells, not DMSO; inhibition, % at 8.3 µM; 680 tested, 2% active; AID 720621;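 active = inhibition above the mean of test compounds lying between the control limits plus 3 SD of those, cut at about 14% in these data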;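 also: 0% = median of compound wells and 100% = wells with Aha-Tn7 blocking peptide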
Tn6 DDE conf: DD(E)-Tn6 binding inhibition, FP confirmation; shares compounds with DDE Tn6 FP inh; FP displacement of TRITC-Tn6 peptide from DD(E); 0% = per-plate median of test wells; inhibition, % at 8.3 µM; 680 tested, 10% active;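 active = inhibition above the mean of compounds lying within the control limits plus 3 SD, cut at about 16% in these data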;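 also: 100% = high control wells holding a competing inhibitor peptide at 10 µM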
Starred values were filed as active, the others as inactive.

For COc1cc([N+](=O)[O-])cc(/C=C2/SC(=S)N(Cc3ccccc3)C2=O)c1O the results were DDE Tn6 FP inh 56*, MT1-MMP act inh 4, DDE Tn7 FP inh 1, Cardio protect -21, DAGLB inhibitor 40*, DAGLB confirm 48*, Tn6 DDE ctr 0 and Tn6 DDE conf 34*.
Screening Nc1ccc2ccccc2c1N=Nc1ccccc1 returned DDE Tn6 FP inh -1, MT1-MMP act inh 20, DDE Tn7 FP inh 2, Cardio protect -8, DAGLB inhibitor 36*, TAG inh 56*, DAGLB confirm 43* and TAG conf 53*.
CCN(CC)c1ccc(C(=C2C=CC(=[N+](CC)CC)C=C2)c2ccc(N(CC)CC)cc2)cc1 was read as DDE Tn6 FP inh 84*, MT1-MMP act inh 143*, DDE Tn7 FP inh 3, Cardio protect -27, DAGLB inhibitor 53*, TAG inh 136, DAGLB confirm 105* and MT1-MMP conf 126*.
For CCOC(=O)[C@@]12CN(C(=O)OC(C)(C)C)CC=C1N(Cc1ccc(OC)cc1)C(=O)[C@H]2CC(=O)N1CCOCC1 the results were DDE Tn6 FP inh -3 and DDE Tn7 FP inh 3.
CCCCNC(=O)C(NC(=O)c1ccc2ccccc2c1)C(=O)c1ccccc1 (centres undefined) was read as DDE Tn6 FP inh 2, MT1-MMP act inh -2 and DDE Tn7 FP inh 0.
`N#CC(C#N)=NNc1ccc([N+](=O)[O-])cc1` gave DDE Tn6 FP inh -4, MT1-MMP act inh 33*, DDE Tn7 FP inh 1, Cardio protect -14, DAGLB inhibitor 39*, TAG inh 14, DAGLB confirm 58* and MT1-MMP conf 26.
Screening Cc1ccc(Cl)cc1NC1=C/C(=N\S(=O)(=O)c2cccs2)c2ccccc2C1=O returned DDE Tn6 FP inh 53*, MT1-MMP act inh -15, DDE Tn7 FP inh -2, Cardio protect -18, DAGLB inhibitor 43*, TAG inh 20, DAGLB confirm 46*, Tn6 DDE ctr 8 and Tn6 DDE conf 6.
`CCOc1ccc(CCNC(=O)c2c(C)noc2C)cc1OCC` gave DDE Tn6 FP inh 2, MT1-MMP act inh 4, DDE Tn7 FP inh -2, Cardio protect -4, DAGLB inhibitor -1 and TAG inh 5.
Screening COc1ccccc1CNC(=O)C/C(C)=N/NC(=O)Cc1ccc(Cl)cc1 returned DDE Tn6 FP inh -6, MT1-MMP act inh 3, DDE Tn7 FP inh -3, Cardio protect 5 and DAGLB inhibitor 1.
c1ccc(N=NC2=NN(c3ccccc3)CS2)cc1 was read as DDE Tn6 FP inh -2, MT1-MMP act inh 21, DDE Tn7 FP inh -2, Cardio protect -12, DAGLB inhibitor 41*, TAG inh 96*, DAGLB confirm 55* and TAG conf 113*.
Screening O=C(Nc1ccccc1)N1CCN(Cc2ccc3c(c2)OCO3)CC1 returned DDE Tn6 FP inh -1, MT1-MMP act inh 1, DDE Tn7 FP inh -3, Cardio protect 3 and DAGLB inhibitor -1.
